Reference: PMC5402717 (Pain, 2017)
pIC50, pKi: −log10 of the molar value. Entries after “also recorded” stand apart in the source; their conditions may differ. Each block holds one compound with its values, some of them ahead of it.

Columns and labels:
[1] = biological target: PKG-1α; conditions: cited from earlier work
[2] = biological target: T1, purified bovine PKG-1α (Bos taurus, UniProt P00516); assay: In vitro protein kinase G assay; assay type: biochemical; conditions: for pIC50: IC50 for PKG-1α
T1 sequence (P00516 1-671): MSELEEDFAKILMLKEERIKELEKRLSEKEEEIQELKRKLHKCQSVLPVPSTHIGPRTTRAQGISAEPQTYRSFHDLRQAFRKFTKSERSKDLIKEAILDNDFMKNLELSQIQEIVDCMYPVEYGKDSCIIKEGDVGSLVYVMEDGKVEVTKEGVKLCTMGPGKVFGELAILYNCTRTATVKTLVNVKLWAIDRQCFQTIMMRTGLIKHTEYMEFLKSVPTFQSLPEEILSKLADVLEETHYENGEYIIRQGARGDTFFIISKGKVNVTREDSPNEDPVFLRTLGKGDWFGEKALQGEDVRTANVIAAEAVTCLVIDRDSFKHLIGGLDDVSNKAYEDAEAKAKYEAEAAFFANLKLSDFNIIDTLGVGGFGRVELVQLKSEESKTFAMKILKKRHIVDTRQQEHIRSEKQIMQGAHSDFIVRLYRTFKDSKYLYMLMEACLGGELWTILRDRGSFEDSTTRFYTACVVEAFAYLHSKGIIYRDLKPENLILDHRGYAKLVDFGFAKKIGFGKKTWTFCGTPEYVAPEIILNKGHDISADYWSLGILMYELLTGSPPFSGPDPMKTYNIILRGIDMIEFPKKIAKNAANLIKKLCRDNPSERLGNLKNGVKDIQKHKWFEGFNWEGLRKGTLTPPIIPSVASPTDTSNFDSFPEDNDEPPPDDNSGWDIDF
Procedure, shortened: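 Reaction started with 10 μM [32P]-ATP, run 20 min at 37°C, stopped with 50 mM EDTA. Peptide captured on phosphocellulose filters, counted by β-scintillation. IC50s are single determinations in duplicate.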

[3] = biological target: recombinant catalytic domain of human PKA (Homo sapiens, UniProt P17612); assay: In vitro cAMP-dependent kinase; assay type: biochemical
Procedure, shortened: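 Recombinant human PKA catalytic domain with kemptide substrate; activity measured as 32P incorporation from [γ-32P]ATP in Tris buffer. Labeled peptide captured on cellulose phosphate filters and counted by β-scintillation. IC50s are single determinations run in duplicate.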

[4] = biological target: cardiac hERG potassium channel (Homo sapiens, UniProt Q12809); assay: hERG tail current recording; assay type: cell-based
cardiac hERG potassium channel, sequence (Q12809 whole entry): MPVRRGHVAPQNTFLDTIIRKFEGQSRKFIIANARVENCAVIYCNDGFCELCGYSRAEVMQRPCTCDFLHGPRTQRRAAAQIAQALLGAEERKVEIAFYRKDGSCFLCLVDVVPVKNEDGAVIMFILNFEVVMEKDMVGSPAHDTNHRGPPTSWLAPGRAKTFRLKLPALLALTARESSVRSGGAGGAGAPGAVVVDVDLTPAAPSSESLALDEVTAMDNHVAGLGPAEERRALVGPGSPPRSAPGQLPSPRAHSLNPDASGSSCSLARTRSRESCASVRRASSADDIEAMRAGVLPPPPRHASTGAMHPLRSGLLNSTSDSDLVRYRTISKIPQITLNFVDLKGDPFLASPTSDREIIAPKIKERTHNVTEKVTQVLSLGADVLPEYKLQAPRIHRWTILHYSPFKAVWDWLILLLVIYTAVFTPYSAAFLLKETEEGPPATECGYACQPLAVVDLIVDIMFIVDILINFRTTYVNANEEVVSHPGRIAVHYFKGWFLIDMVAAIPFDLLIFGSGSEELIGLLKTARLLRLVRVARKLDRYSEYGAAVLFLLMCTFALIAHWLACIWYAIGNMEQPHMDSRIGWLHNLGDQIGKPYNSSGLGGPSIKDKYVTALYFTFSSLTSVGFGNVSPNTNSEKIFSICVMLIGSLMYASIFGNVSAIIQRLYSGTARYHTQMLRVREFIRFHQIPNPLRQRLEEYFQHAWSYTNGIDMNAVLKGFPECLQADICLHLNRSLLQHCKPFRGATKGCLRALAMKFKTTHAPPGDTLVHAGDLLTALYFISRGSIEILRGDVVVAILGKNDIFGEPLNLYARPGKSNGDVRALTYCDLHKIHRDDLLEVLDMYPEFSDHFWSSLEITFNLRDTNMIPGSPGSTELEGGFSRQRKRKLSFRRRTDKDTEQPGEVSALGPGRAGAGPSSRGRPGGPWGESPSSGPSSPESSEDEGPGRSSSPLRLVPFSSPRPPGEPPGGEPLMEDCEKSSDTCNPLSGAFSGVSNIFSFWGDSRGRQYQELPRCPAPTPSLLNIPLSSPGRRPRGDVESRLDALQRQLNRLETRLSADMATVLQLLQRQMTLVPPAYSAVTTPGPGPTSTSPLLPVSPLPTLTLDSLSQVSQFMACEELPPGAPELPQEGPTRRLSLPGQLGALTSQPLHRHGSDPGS
Procedure, shortened: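 hERG tail currents evoked by a voltage protocol applied every 10 s. Test compound applied cumulatively at 0.1, 0.3, 1.0, 3, 10 and 30 μM, 5 min per concentration, with 1 μM cisapride as positive control. Mean percent inhibition from 13 cells gave a 6-point curve, from which IC50 was calculated.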

[5] = Stability of N46 in plasma in vitro; assay type: in vitro ADME; conditions: rat plasma, 37°C
[6] = Tissue distribution of N46 in vivo; conditions: rat, tail vein injection
Procedure, shortened: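 Test compound injected into the rat tail vein. Tissues homogenized in 0.1N sodium carbonate (2 mL) plus methanol (6 mL), centrifuged, and supernatant analyzed by LC/MS. C18 column, acetonitrile-water gradient 0-100% over 20 min, detection at 220 nm. Results corrected for % recovery using spiked standard curves.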

[7] = system: Sprague-Dawley rats; assay: CFA-induced thermal hyperalgesia; assay type: in vivo, rat
Procedure, shortened: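 Male Sprague-Dawley rats (250-300 g) given 100 μL CFA intraplantar; one day later, test compound was given intrathecally at L4/L5 (15 μL, 1% DMSO/saline, saline flush) or into the tail vein (1 mL, quarter normal saline), vs vehicle. Hargreaves radiant heat test: glass at 30°C, 30 min acclimation, baseline latency ~10 s, 20 s cutoff. Both paws tested the following day, double-blind.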

[8] = system: Sprague-Dawley rats; assay: MIA-induced osteoarthritic knee joint pain; assay type: in vivo, rat; conditions: 5 nmol intra-articular 14 days after MIA
Procedure, shortened: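 Baseline hind-limb weight bearing taken on day 0. Rats then received 3 mg MIA in 50 μL saline into the right knee and saline into the left. At 14 days, 5 nmol test compound or quarter-saline vehicle (50 μL) was given intra-articularly. Incapacitance tester: paw force averaged over 5 s, 3 trials per point, expressed as percent difference between limbs.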

[9] = system: Sprague-Dawley rats; assay: Capsaicin-induced mechanical hypersensitivity; assay type: in vivo, rat; conditions: 10 nmol N46 into hind paw, no capsaicin
Procedure, shortened: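 Male Sprague-Dawley rats given 10 nmol test compound intraplantar, without capsaicin. von Frey hairs (0.4-15 g) applied for ~6 s each, up-down sequence starting at 2 g. 50% paw withdrawal threshold calculated by the Chaplan method at set times after injection; n = 15 per group; double-blind.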

[10] = Heart rate and blood pressure monitoring after N46 injection; assay type: in vivo, rat; conditions: injected 1uM N46, monitored 30 minutes; data not shown
Procedure, shortened: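 Heart rate and systolic and diastolic blood pressure recorded for a 30 min baseline, then 1uM test compound injected and monitoring continued for 30 min.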

[11] = General observation for abnormalities or deficits; assay type: in vivo, rat; conditions: N46-injected rats
[12] = system: panel of 274 kinases; assay: Kinase panel screening, overall selectivity; assay type: biochemical
[13] = system: PKG-1α; assay: PKG-1α activity in sciatic nerve segment after capsaicin injection; assay type: in vivo, rat; conditions: capsaicin 0.1 μM under the perineurium of the sciatic nerve, 30 minutes
Procedure, shortened: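 Capsaicin (0.1 μM) injected under the sciatic nerve perineurium, with an equal vehicle volume into the contralateral nerve. After 30 min, the 1 cm segment containing the injection site was harvested and homogenized. Equal-protein samples were assayed for PKG-1α activity; N = 4.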

Structure (SMILES): COC(=O)[C@@]1(OC)C[C@H]2O[C@]1(C)n1c3ccccc3c3c4c(c5c6ccccc6n2c5c31)C(=O)N(C)C4 [KT5823]
pKi [1]: 6.63

fold difference of IC50, PKA versus PKG-1α [2]: 714 fold
pIC50 [2]: 8.12
pIC50 ([2]; 10 μM ATP, 37°C, 20 minutes): 8.15
type of inhibition of PKG-1α (kinetic studies) ([2]; data not shown): noncompetitive inhibitor
pIC50 [3]: 5.30
stability in plasma (time stable) [5]: at least 7 hours
presence in the CNS [6]: not detected in the CNS
number of kinases inhibited more than 50% ([12]; 750 nM N46): 12
off-target hit rate (kinases inhibited by more than 50%) ([12]; 12 out of 274, dose of N46 where PKG-1 was inhibited 100%): 4.4%
Structure (SMILES): CCCOc1ccc(OC)c(F)c1C(=O)c1ccc(C(=O)N[C@@H]2CNC[C@H]2NC(=O)c2ccc3[nH]ncc3c2)cc1 [N46, N-((3R,4R)-4-(4-(2-fluoro-3-methoxy-6-propoxybenzoyl)benzamido)pyrrolidin-3-yl)-1H-indazole-5-carboxamide]
pIC50 [4]: 5.35
thermal hyperalgesia (PWL), CFA-injected paw ([7]; 0.25 nmol intrathecal 1 day after CFA, measured post-CFA day 2, vs vehicle): marked reduction
thermal hyperalgesia (PWL), CFA-injected paw ([7]; 1 nmol into the tail vein 1 day after CFA, 24 hours later, vs vehicle): significantly increased the PWL; also recorded: significantly reduced the heat hyperalgesia
duration of relief after a single injection ([7]; CFA model): at least 24 hours
thermal threshold, contralateral noninflamed paw ([7]; N46 intrathecal): no significant changes
duration of relief after a single injection [8]: 7 days
weight bearing distribution ([8]; days 15 and 21, vs vehicle): significant improvement in weight bearing distribution; also recorded: significantly reversed the MIA-induced shift in weight bearing
mechanical threshold, N46 alone [9]: had no effect
heart rate and systolic and diastolic blood pressure [10]: no significant effect
sedation [11]: no evidence of sedation

Structure (SMILES): Nc1nc2c(nc(Sc3ccc(Cl)cc3)n2[C@@H]2O[C@@H]3CO[P@@](=O)(S)O[C@H]3[C@H]2O)c(=O)[nH]1 [RPG, Rp-8-pCPT-cGMPS, reference compound]
thermal hyperalgesia (PWL), CFA-injected paw ([7]; 250 nmol intrathecal 1 day after CFA, PWL measured the following day, vs vehicle): alleviated significantly; also recorded: significant improvement in mean PWL
thermal threshold, contralateral noninflamed paw ([7]; RPG intrathecal): no significant changes
pKi [1]: 6.30

Structure (SMILES): COc1cc(CNC(=O)CCCC/C=C/C(C)C)ccc1O [capsaicin]
PKG-1α in the nerve segment that was active [13]: 40 ± 15%
